From the array DNA melting data of Ke et al. (doi:10.1101/2024.01.08.574731)

What was measured:
[1] = folding enthalpy; higher = less favourable; fluorescence melt of hairpins on a sequencing array, two-state fit; conditions: sodium 0.088 M
Summary of the method: (§1)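 Melting temperature and folding enthalpy were derived from bootstrapped two-state fits. The fitted temperatures were raised by 9.35 °C to agree with UV melts, and four replicates were combined by inverse variance. The underlying data were Cy3 fluorescence images of library hairpins, with annealed Cy3 and quencher oligos, on a sequenced MiSeq flow cell in 50 mM Na-HEPES pH 8.0, 25 mM NaCl, taken in 2.5 °C steps up to 60 °C, normalised to pre-quench Cy3 and to control constructs.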

[2] = melting temperature; fluorescence melt of hairpins on a sequencing array, two-state fit, raised by 9.35 °C to match UV melts; conditions: sodium 0.088 M
Summary of the method: as §1

Row | Sequence | folding enthalpy [1] | Tm [2]
1 | GTTTGCGGAAACGCAAGC (.(((((....))))).) | -23.4 kcal/mol | 54.6 °C
2 | GTACGCGAAAGCGGATAC ((((((....)))..))) | -10.3 kcal/mol | 37.1 °C
3 | GATCCTGCGGAGGATC ((((((....)))))) | -37.1 kcal/mol | 50.3 °C
4 | GTCTACGAAAGTAAGGAC ((((((....)))..))) | -19.5 kcal/mol | 31.2 °C
5 | GGCGTCGAAAGACAGGCC ((((((....)))..))) | -31.3 kcal/mol | 55 °C
6 | GTTGTCACGAAAGTGAAC (((..(((....)))))) | -23.7 kcal/mol | 48.1 °C
7 | GGGATTGGAAACGATTCC ((.((.(....).)).)) | -21 kcal/mol | 36.9 °C
8 | GGACTCGAAAGAGGTTCC ((((((....)))..))) | -17.6 kcal/mol | 33.8 °C
9 | GTCTCTCGAAAGAGGGAC (((.(((....))).))) | -36.1 kcal/mol | 55.5 °C
10 | GCTAGGCGAAAGCTCAGC (((..((....))..))) | -19.6 kcal/mol | 42.9 °C
11 | GATCTACACTAGATC ((((((...)))))) | -20.8 kcal/mol | 41.7 °C
12 | GACACTGGAAACAGTGTC (((((((....))))))) | -37 kcal/mol | 66 °C
13 | GTTTCCGAAAGGAACAAC ((((((....)))..))) | -13.7 kcal/mol | 31.2 °C
14 | GGTAGGACGAAAGTCACC (((..(((....)))))) | -15.5 kcal/mol | 35.8 °C
15 | GCCCGAGGAAACCCAGGC (((.(.(....).).))) | -16.5 kcal/mol | 28.1 °C
16 | GCGTACGAAAGTAGACGC ((((((....)))..))) | -25.3 kcal/mol | 51.8 °C
17 | GTTCAGGCGAAAGCCAAC (((..(((....)))))) | -8.95 kcal/mol | 26.1 °C
18 | GATCTTAACCAAGATC ((((((....)))))) | -33.7 kcal/mol | 42.9 °C
19 | CCAAAGAAATTTGG (((((....))))) | -8.79 kcal/mol | 30.9 °C
20 | GCACGGGGAAACCCGCAC (..((((....))))..) | -9.35 kcal/mol | 25.2 °C
21 | GACTACGAAAGTAGGGTC ((((((....)))..))) | -16.5 kcal/mol | 46.7 °C
22 | GTGGTGGGAAACCACTGC (..((((....))))..) | -24.2 kcal/mol | 55.1 °C
23 | GATACACGAAAGTGAATC (((.(((....))).))) | -22.1 kcal/mol | 45.2 °C

Row | Sequence | folding enthalpy [1] | Tm [2]
24 | GATTAGGGAAACCTGATC (((.(((....))).))) | -24.1 kcal/mol | 38 °C
25 | GAACGCGAAAGCGACTTC ((((((....)))..))) | -13.8 kcal/mol | 46.1 °C
26 | GAAGTGGGAAACCACTTC (((((((....))))))) | -45.4 kcal/mol | 59.9 °C
27 | GATGTACGAAAGTAAATC (((.(((....))).))) | -23.9 kcal/mol | 35.5 °C
28 | GTCCCCGAAAGGGAAGAC ((((((....)))..))) | -13.5 kcal/mol | 44.5 °C
29 | GATCTGATGGCAGATC ((((((....)))))) | -36.5 kcal/mol | 47.7 °C
30 | GGTTCCGAAAGGACACC ((((((....))).))) | -24.5 kcal/mol | 48 °C
31 | GCTAAGCGAAAGCCAAGC (((..((....))..))) | -20.3 kcal/mol | 38 °C
32 | GTAGGGGGAAACTCCTGC (.(((.(....).))).) | -20 kcal/mol | 35.5 °C
33 | GATCTCATTGGAGATC ((((((....)))))) | -38.7 kcal/mol | 52.2 °C
34 | GATCATGCAGATGATC ((((((....)))))) | -39.3 kcal/mol | 51.4 °C
35 | GGGCATCGAAAGATCCC (((.(((....)))))) | -30.4 kcal/mol | 50.4 °C
36 | GAACTGCGAAAGCATTTC (((.(((....))).))) | -20.1 kcal/mol | 38.7 °C
37 | GATCGAAAAACGATC ((...........)) | -20.3 kcal/mol | 39.2 °C
38 | GATCACCATCGTGATC ((((((....)))))) | -31.8 kcal/mol | 54.5 °C
39 | GATCTCAACTGAGATC ((((((....)))))) | -44.1 kcal/mol | 52.1 °C
40 | GATCTTCCAAAGATC ((((((...)))))) | -27.4 kcal/mol | 43.2 °C
41 | GCATCGCCGAAAGGCTGC (((..(((....)))))) | -14.1 kcal/mol | 43.4 °C
42 | GATCCAGAGTTGGATC ((((((....)))))) | -39.8 kcal/mol | 49.2 °C
43 | GCGATCTCGAAAGAGCGC (((..(((....)))))) | -33.1 kcal/mol | 56.3 °C
44 | GGTCACGAAAGTGTAACC ((((((....)))..))) | -18.3 kcal/mol | 39.6 °C
45 | GGCTGCGAAAGCAAAGCC ((((((....)))..))) | -24.7 kcal/mol | 61.3 °C
46 | GCAAGTCGAAAGACTGC (((.(((....)))))) | -25.8 kcal/mol | 57.1 °C

Row | Sequence | folding enthalpy [1] | Tm [2]
47 | GATCAGTGCGCTGATC ((((((....)))))) | -44.1 kcal/mol | 56.6 °C
48 | GCGCTGCGAAAGCCTCGC (((..((....))..))) | -22 kcal/mol | 47.6 °C
49 | GAATCGGGAAACCGATTC (((((((....))))))) | -40.8 kcal/mol | 63.6 °C
50 | GGAGTGTCGAAAGACTCC (((..(((....)))))) | -17.2 kcal/mol | 39.2 °C
51 | GTGTATCGAAAGATCCAC (((.(((....))).))) | -33.5 kcal/mol | 41.2 °C
52 | GCCACGCGAAAGCGACGC ((..(((....)))..)) | -11.8 kcal/mol | 39.8 °C
53 | GTCCACGAAAGTGTTGAC ((((((....)))..))) | -17 kcal/mol | 31.6 °C
54 | GATCCACTGTTGGATC ((((((....)))))) | -30.4 kcal/mol | 49.9 °C
55 | GTGGCCGGAAACGGTCGC (.(.(((....))).).) | -39.5 kcal/mol | 53.4 °C
56 | GACACCGAAAGGTACGTC ((((((....)))..))) | -14.1 kcal/mol | 35.8 °C
57 | GCTGTTGGAAACAATAGC (((.(((....))).))) | -31.9 kcal/mol | 47.9 °C
58 | GAGCCGCGAAAGCGCTC (((.(((....)))))) | -16.7 kcal/mol | 58.9 °C
59 | GGCCTCGAAAGAGTTGCC ((((((....)))..))) | -17.2 kcal/mol | 45.5 °C
60 | GCGGTTCCCCGC ((((....)))) | -21 kcal/mol | 60.8 °C
61 | GTCTCCGAAAGGATGAC ((((((....))).))) | -25.6 kcal/mol | 48.5 °C
62 | GATCTCAAGAGAGATC ((((((....)))))) | -32.5 kcal/mol | 49.4 °C
63 | GGCGGCGAAAGCCGAGCC ((((((....)))..))) | -12.3 kcal/mol | 58 °C
64 | GCTTCGGGAAACCGGAGC (((.(((....))).))) | -41.5 kcal/mol | 56.5 °C
65 | GTGTGCGAAAGCACCAC ((((((....))).))) | -9.37 kcal/mol | 51 °C
66 | GACCGTGGAAACATGGTC ((((.((....)).)))) | -43.2 kcal/mol | 54.2 °C
67 | GAGGGAGGAAACTCCTTC ((.((((....)))).)) | -19.7 kcal/mol | 38.3 °C
68 | GATCGCGCGTGCGATC ((((((....)))))) | -26.4 kcal/mol | 67.9 °C
69 | GGTTACGAAAGTATACC ((((((....))).))) | -23.8 kcal/mol | 43.1 °C

Row | Sequence | folding enthalpy [1] | Tm [2]
70 | GGTCTGGGAAACCAGATC (.(((((....))))).) | -25.8 kcal/mol | 49.4 °C
71 | GTGGGAGGAAACTTCCGC (.((.((....)).)).) | -23.9 kcal/mol | 40.6 °C
72 | GATAACCGAAAGGTCATC (((.(((....))).))) | -21.3 kcal/mol | 37.2 °C
73 | GATCACCGAGTGATC ((((((...)))))) | -34.9 kcal/mol | 55.4 °C
74 | CGGAGACGGAAACGTCCG (((..(((....)))))) | -17.6 kcal/mol | 47.1 °C
75 | GCCGGAGCGAAAGCTGGC (((..(((....)))))) | -21.6 kcal/mol | 55.4 °C
76 | GCCACTCGAAAGAGCGGC (((.(((....))).))) | -46.9 kcal/mol | 61.3 °C
77 | GTCTTCGAAAGAACGGAC ((((((....)))..))) | -14.6 kcal/mol | 30.4 °C
78 | GGCACGGGAAACCGCACC ((..(((....)))..)) | -10.3 kcal/mol | 32.4 °C
79 | GGAAGCCCGAAAGGGTCC (((..(((....)))))) | -10.8 kcal/mol | 35.4 °C
80 | GCCGATCGAAAGATGGGC (((.(((....))).))) | -40.4 kcal/mol | 55.9 °C
81 | GAAGCAGGAAACTGCTTC (((((((....))))))) | -39.9 kcal/mol | 62.2 °C
82 | GCCGCCGGAAACGGCGAC (.(((((....))))).) | -10.6 kcal/mol | 60.9 °C
83 | GGCAGACGAAAGTCGCC (((.(((....)))))) | -23.1 kcal/mol | 65.2 °C
84 | GCGCTCGAAAGAGTCCGC ((((((....)))..))) | -24.3 kcal/mol | 42.8 °C
85 | GGTTTCGAAAGAAAGACC ((((((....)))..))) | -14.4 kcal/mol | 30.1 °C
86 | GATCACTTAAGTGATC ((((((....)))))) | -38 kcal/mol | 59.3 °C
87 | GGGCTCGAAAGAGACCCC ((((((....)))..))) | -12.7 kcal/mol | 63.8 °C
88 | GAGGCTGGAAACGGTCTC (((.(.(....).).))) | -28.5 kcal/mol | 39.6 °C
89 | GTTTAGGGAAACTTAAGC (.(((.(....).))).) | -15.4 kcal/mol | 33.6 °C
90 | GCGGCGCGAAAGCATCGC (((..((....))..))) | -22.6 kcal/mol | 61.4 °C
91 | GCACACGGAAACGTGCAC (..((((....))))..) | -9.99 kcal/mol | 33.2 °C
92 | GTGGTAGCGAAAGCTCAC (((..(((....)))))) | -18.1 kcal/mol | 43.8 °C
